Source: PubChem BioAssay
Most compounds without a hit are left out; they make up all but 2.5% or so of the library.
NR2E3 ag-1 – human photoreceptor-specific nuclear receptor agonism | Q9Y5X4 | CHO-S Gal4-NCOR/VP16-NR2E3 two-hybrid, luciferase | inhibition of corepressor binding, % at 3.98 µM | 0.35% of 360,000 active | AID 602229;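 active = inhibition above the mean of all tested compounds plus 3 SD, cut at about 70% in these data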;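 also: 0% = DMSO with NR2E3 transfected cells and 100% = cells lacking NR2E3 construct; higher means lower luciferase signal from less NR2E3 corepressor binding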
NR2E3 ag-2 – activates human photoreceptor nuclear receptor NR2E3. Q9Y5X4. GST-NR2E3/biotin-RetCOR TR-FRET, 1536-well. inhibition of corepressor binding, % at 4.78 µM. 0.12% of 320,000 active;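 active = percent inhibition above the cutoff of mean plus 3 SD of all tested compounds, set per screening campaign, cut at about 20% in these data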;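 also: 0% = DMSO wells and 100% = biotin wells as full block of FRET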
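system = GST-tagged NR2E3 plus biotinylated RetCOR corepressor | input = 1.35 nM GST-NR2E3 | also added = 7 nM biotin-RetCOR | schedule = 5 h incubation at 4 °C | measured by = TR-FRET with europium anti-GST and streptavidin-D2, 340 nm excitation | read-out = percent loss of FRET ratio relative to control wells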
ADAM10 inh – ADAM10 inhibition, QFRET primary screen; AID 720582; 0.62% of 370,000 active; recombinant ADAM10, EDANS/DABCYL FRET peptide cleavage, 3 h; inhibition, % at 7 µM; O14672;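 active = inhibition above a per-campaign cutoff equal to the mean of compounds falling between control-based bounds plus 3 SD, cut at about 20% in these data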;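 also: 0% = DMSO wells while the 100% control is not disclosed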
ADAM17 inh – inhibits human ADAM17. P78536. recombinant ADAM17, EDANS/DABCYL FRET peptide cleavage. 0.83% of 370,000 active. inhibition, % at 6.95 µM;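 active = inhibition above the mean of compounds lying between control limits plus 3 SD, set per campaign, cut at about 8.5% in these data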;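 also: 0% = DMSO-only wells as the low control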
KLK7 zymogen act – activators of human kallikrein-7 zymogen; purified proKLK7, EDANS-DABCYL substrate fluorescence; 100% is mature enzyme control, 0% vehicle; 0.9% of 370,000 active; activation, % at 7 µM;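 active = activation above the mean of all tested compounds plus 3 SD, computed per campaign excluding outliers beyond control limits, cut at about 13% in these data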
Target sequence (P49862 whole entry, looked up): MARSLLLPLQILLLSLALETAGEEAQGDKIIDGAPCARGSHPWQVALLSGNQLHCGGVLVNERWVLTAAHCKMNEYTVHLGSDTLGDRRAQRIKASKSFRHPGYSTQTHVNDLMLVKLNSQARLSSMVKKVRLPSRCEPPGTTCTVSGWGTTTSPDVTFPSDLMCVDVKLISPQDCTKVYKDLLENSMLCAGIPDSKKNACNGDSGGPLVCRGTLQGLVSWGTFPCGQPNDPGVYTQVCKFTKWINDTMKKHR
JMJD2C inh – inhibitors of human GASC-1 (JMJD2C) demethylase; Q9H3R0; GST-JMJD2C(1-420) H3K9me3 demethylation, DELFIA europium; inhibition, % at 2.35 µM; 0.069% of 330,000 active; AID 2099;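 active = more than half of a compound's replicate wells show inhibition beyond 50%, single wells judged on their own value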;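 also: signal counts dimethyl H3K9 product captured on neutravidin plate; 0% = median of DMSO wells and 100% = 0.3 times that DMSO median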
Target sequence (Q9H3R0 1-420 limits assumed): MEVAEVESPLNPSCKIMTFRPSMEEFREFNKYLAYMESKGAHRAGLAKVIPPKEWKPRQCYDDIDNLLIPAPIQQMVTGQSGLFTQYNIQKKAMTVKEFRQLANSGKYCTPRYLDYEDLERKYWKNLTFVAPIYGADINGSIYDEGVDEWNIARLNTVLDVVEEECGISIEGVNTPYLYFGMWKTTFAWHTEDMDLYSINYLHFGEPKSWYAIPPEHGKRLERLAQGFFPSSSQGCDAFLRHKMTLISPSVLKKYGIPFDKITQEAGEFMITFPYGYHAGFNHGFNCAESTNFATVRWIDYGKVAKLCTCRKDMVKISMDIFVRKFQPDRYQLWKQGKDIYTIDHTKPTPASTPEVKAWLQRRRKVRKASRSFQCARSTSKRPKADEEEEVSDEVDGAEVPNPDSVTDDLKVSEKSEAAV
ADAM10 counter – ADAM10 inhibition, counter-screen for ADAM17 exosite hits; shares compounds with ADAM17 inh; recombinant ADAM10, EDANS/DABCYL FRET peptide cleavage, 3 h; inhibition, % at 6.95 µM; 47% of 2,900 active; AID 743256;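 active = mean inhibition over the triplicate runs exceeds the activity threshold set in the earlier primary screen, cut at about 20% in these data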;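 also: 0% = DMSO wells and 100% = marimastat wells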
ADAM17 confirm – confirmation of inhibitors of human ADAM17; recombinant ADAM17, EDANS/DABCYL QFRET peptide cleavage; shares compounds with ADAM17 inh; inhibition, % at 6.95 µM; 65% of 2,900 active; AID 743257;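 active = mean inhibition across replicates above the hit cutoff set in the primary screen, cut at about 8.5% in these data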;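 also: 0% = DMSO wells and 100% = marimastat wells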
Starred values were filed as active, the others as inactive; . = no result shown.

SMILES	NR2E3 ag-1	NR2E3 ag-2	ADAM10 inh	ADAM17 inh	KLK7 zymogen act	JMJD2C inh	ADAM10 counter	ADAM17 confirm
CC(C)(Oc1ccc(Cl)cc1)C(=O)OCC(=O)Nc1ncc(Cl)cc1Cl	-14	-2	15	9.9*	1	-9	0	0
CC(Oc1ccc(F)cc1)C(=O)Nc1cccc(S(=O)(=O)N(C)c2ccccc2)c1 (stereo not drawn)	22	.	3	4	0	.	.	.
O=C(/C=C/Nc1ccc(Br)cc1F)c1ccco1	-182	0	-1	0	0	24	.	.
C[C@H](CO)N1C[C@H](C)[C@@H](CN(C)C)Oc2c(NC(=O)CCC(F)(F)F)cccc2C1=O	-6	.	1	10.0*	0	-16	-3	2
N#Cc1ccc(C2=NC(C(F)(F)F)(C(F)(F)F)c3c(n(Cc4ccco4)c(=O)[nH]c3=O)N2)cc1	-25	0	7	2	0	7	.	.
O=C(CCCC(=O)Nc1cccc(Br)c1)N/N=C/c1cc([N+](=O)[O-])ccc1O	-38	1	11	6	0	-1	.	.
C=CCNc1cccc(Br)c1	-20	2	4	9.1*	0	0	4	2
Cc1ccc(N2CCN(C(=O)C3CCC(=O)N(Cc4ccc(Cl)cc4)C3)CC2)c(C)c1 (stereo not drawn)	23	.	2	8.8*	1	6	9	5
Cc1nnc(NC(=O)CCn2c(=O)oc3ccc(Cl)cc32)s1	-9	-2	-4	0	0	149	.	.
C[C@H](CO)N1C[C@H](C)[C@@H](CN(C)Cc2ccncc2)Oc2c(NC(=O)CCC(F)(F)F)cccc2C1=O	-27	.	-2	0	0	-34	.	.
O=C(O)C1CCC(Cn2c(SCc3cc(=O)n4ccccc4n3)nc3ccsc3c2=O)CC1 (stereo not drawn)	-2	2	-5	-2	0	0	.	.
O=C(O)CNC(=O)C1(NC(=O)OCc2ccccc2)CCCC1	-18	.	6	8.7*	0	.	1	3
NC(=O)C1CCN(c2nc3c(S(=O)(=O)c4ccccc4)nnn3c3ccccc23)CC1	-24	4	-2	13*	0	14	-8	2
O=C(CN1C(=O)NC2(CCCCCCC2)C1=O)NCc1ccc(Cl)cc1	4	.	1	11*	0	-1	3	0
Cc1cc(N2CCN(C(=O)Oc3ccc(-c4ccccc4)cn3)CC2)c2ccccc2n1	.	.	-103	10*	1	.	20	15*
Cn1ccnc1SCC(=O)NC1(C#N)CCCCC1	12	3	-9	-7	0	0	.	.
Cc1c(Cl)cccc1NC(=O)CN1CCC(C(O)(c2ccccc2)c2ccccc2)CC1	-42	3	13	8.8*	0	-4	30*	16*
OC1(c2ccccc2)CC(c2ccccc2)c2ccccc2O1 (stereo not drawn)	9	.	14	9.2*	0	.	30*	16*
Cc1cccc(NS(=O)(=O)c2ccc3c(c2)Cc2cc(S(=O)(=O)Nc4cccc(C)c4C)ccc2-3)c1C	-6	-2	18	11*	0	-7	13	10*
O=C(CN(CCc1ccccc1)C(=O)c1csnn1)NCc1ccc(F)cc1	-9	1	-2	-3	0	3	.	.
Fc1cccc(Cc2c(-c3ccc(Cl)cc3)nc3ccc(Br)cn23)c1	-2	.	-11	2	-1	.	.	.
Cn1cc([N+](=O)[O-])c(C(=O)NNC(=O)c2ccc([N+](=O)[O-])cc2)n1	-27	-2	5	8.8*	-1	-5	8	9
COC(=O)[C@]12C[C@H](CC(=O)N3CCC(c4ccccc4)CC3)C(=O)N(Cc3ccc(Cl)cc3Cl)C1=C[C@H](C(C)C)O[C@@H]2C1CC1	.	.	-8	-6	0	.	.	.
Cc1cccc(OCCC(=O)OCC(=O)N2c3ccccc3NC(=O)C2(C)C)c1	1	.	0	-2	0	.	.	.
CNS(=O)(=O)c1cccc(C(=O)OCC(=O)NC(C)CCc2ccccc2)c1 (stereo not drawn)	-26	-2	-1	3	0	-11	.	.
SMILES	NR2E3 ag-1	NR2E3 ag-2	ADAM10 inh	ADAM17 inh	KLK7 zymogen act	JMJD2C inh	ADAM10 counter	ADAM17 confirm
Cc1cc(C)nc(N(C#N)CCOc2ccc(Cl)cc2)n1	15	2	2	-2	0	0	.	.
O=C(COc1cccnc1[N+](=O)[O-])NCCc1ccccc1	-2	4	2	1	0	3	.	.
CCOc1ccc(CCNC(=O)CN2C(=O)c3cccnc3Oc3ccc(Cl)cc32)cc1	-10	9	3	11*	0	-11	21*	19*
Cc1nc(SCc2nc3ccc(Cl)cc3[nH]2)c2oc3ccccc3c2n1	15	.	5	9.8*	-4	.	-11	2
COc1cccc2cc(/C(=N/O)c3ccc(Br)cc3)oc12	-55	-1	13	12*	1	-3	16	11*
CCCCCCCCN1C(=O)[C@@H](CC(=O)NCCCN2CCCC2=O)C[C@@]2(C(=O)OC)C1=C[C@H](COCc1ccccc1)O[C@@H]2C	.	.	-1	-1	1	.	.	.
Cc1ccc(S(=O)(=O)CNC(=S)c2ccc3ccccc3c2)cc1	3	7	15	9.5*	0	5	65*	37*
COC(=O)C1=C(C)N(Cc2cccc(C(F)(F)F)c2)C(=NCc2ccccc2C(F)(F)F)NC1c1cccc(F)c1 (stereo not drawn)	.	.	15	9.6*	-1	.	21*	18*
CC(C)(C)c1ccc(S(=O)(=O)Nc2cccc(C3OCCCO3)c2)cc1	42	1	7	4	0	-4	.	.
CCN(c1ccc(NC(=O)COC(=O)C2CCN(c3ccc(C(F)(F)F)cn3)CC2)cc1)C(C)C	-22	.	11	8.9*	0	.	37*	18*
COc1ccc(S(=O)(=O)N(CC(=O)NCc2ccncc2)Cc2ccccc2)cc1	-13	3	2	0	0	-11	.	.
CCOc1ccc(CCNC(=O)CN2C(=O)c3cccnc3Oc3ccc(C)cc32)cc1OCC	-7	1	9	1	0	7	.	.
Cc1ccc(C(=O)Oc2cccc(-n3cnnn3)c2)cc1	-98	1	-3	-1	0	-4	.	.
